This experiment can be described thus: Interaction with DPPH. The method in brief: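 DPPH 0.1 mM in absolute ethanol mixed with an equal volume of test compound in ethanol (0.1 mM); ethanol-only control. Kept at room temperature; absorbance at 517 nm recorded after 20 and 60 min. At least triplicate.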

On to `CC(Cc1ccc(O)c(O)c1)C(C)Cc1ccc(O)c(O)c1` (centres unmarked) [NDGA, nor-dihydroguaeretic acid], for which the “DPPH (0.1 mmol/L) 20min” value amounted to 94%.
In the case of `CC(=O)Oc1ccccc1C(=O)O` [ASA, Acetyl salicylic acid] it was 80.5%.

For the origin of these results see publication PMC6146878 (Molecules : A Journal of Synthetic Chemistry and Natural …, 2003).
